Laboratory results: ChEMBL document CHEMBL1139365, “Inhibition of MDR1 activity in vitro by a novel class of diltiazem analogues: toward new candidates” (J Med Chem, 2009)
Active and inactive are the calls of the source. The rule behind the calls is not given here.

Assays:
A2780 [1] = test: Antiproliferative activity against human A2780 cells at 0.14 uM after 3 days by MTT assay; format: functional; conditions: A2780, 72 h
[2] = Antiproliferative activity against human A2780/DX3 cells at 0.81 uM after 3 days by MTT assay; format: functional; conditions: A2780/DX3, 72 h
A2780 ADR [3] = test: Reversal of P-gp 170-mediated multidrug resistance in human A2780/DX3 cells assessed as reduction in doxorubicin IC50 at IC0 pretreated for 6 hrs before doxorubicin administration measured after 3 days by MTT assay; format: cell-based; parameters: scale not given: the % may be the effect or the level left
In short: (§1)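 A2780/DX3 cells went into medium holding the modulator at its MTT-derived 0% or 5% growth-inhibition concentration. Doxorubicin (30–0.048 μM serial dilutions, modulator kept constant) was added 6 h later. MTT (2 mg/mL) was added after 3 days for 4 h at 37 °C, formazan dissolved in DMSO, A540 read. IC50 came from dose–response curves, repeated 4–6 times. % reduction is versus doxorubicin alone in the same experiment. Kruskal–Wallis/Mann–Whitney tests.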

A2780 ADR [4] = test: Reversal of P-gp 170-mediated multidrug resistance in human A2780/DX3 cells assessed as increase in intracellular doxorubicin accumulation at 5 times IC5 pretreated for 2 hrs before doxorubicin administration measured after 2 hrs by flow cytometry; format: cell-based
In short: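 A2780/DX3 cells (kept in 0.1 μM doxorubicin, drug withdrawn 2–3 days before use) seeded in flasks, grown 24 h to 75–85% confluence. Modulator given at five times the 5%-growth-inhibition concentration for 2 h, then 10 μM doxorubicin for 2 h more. Cells trypsinized, fixed in 3.7% paraformaldehyde/2% sucrose in PBS. Flow cytometry, 488 nm excitation, 575 nm bandpass. Read-out is MFI, with % increase taken from the MFI ratio to doxorubicin alone.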

[5] = Antiproliferative activity against human A2780/DX3 cells after 3 days by MTT assay; format: functional, cell-based; conditions: for IC50: Homo sapiens, A2780/DX3, 72 h
In short: (§2)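 Cells plated 6–8 h in 96-well plates. Compound alone, in duplicate at ≥5 concentrations (3-fold serial dilutions, top 100 μM), with final DMSO […] after predilution in FCS. After 3 days, MTT 4 h at 37 °C, formazan dissolved in DMSO, A540. IC50 taken from single dose–response curves; 3–4 experiments. A2780/DX3 kept doxorubicin-free 2–3 days beforehand.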

A2780 [6] = test: Antiproliferative activity against human A2780 cells after 3 days by MTT assay; format: functional, cell-based; conditions: for IC50: Homo sapiens, A2780, 72 h; in short: as §2
A2780 ADR [7] = test: Reversal of P-gp 170-mediated multidrug resistance in human A2780/DX3 cells assessed as reduction in doxorubicin IC50 at IC5 pretreated for 6 hrs before doxorubicin administration measured after 3 days by MTT assay; format: cell-based; parameters: scale not given: the % may be the effect or the level left; in short: as §1
[8] = Antiproliferative activity against human A2780/DX3 cells at 1.23 uM after 3 days by MTT assay; format: functional; conditions: A2780/DX3, 72 h
A2780 [9] = test: Antiproliferative activity against human A2780 cells at 1.3 uM after 3 days by MTT assay; format: functional; conditions: A2780, 72 h
A2780 [10] = test: Antiproliferative activity against human A2780 cells at 2.20 uM after 3 days by MTT assay; format: functional; conditions: A2780, 72 h
A2780 [11] = test: Down regulation of P-gp 170 expression in human A2780 cells after 72 hrs by flow cytometry; format: functional, cell-based
In short: (§3)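 Cells exposed 72 h to compound at concentrations giving 5% or 0% growth inhibition. Then washed in PBS/2% FCS; 2.5 × 10^5 cells stained at 4 °C with anti-Pgp MM4.17 monoclonal, then FITC goat anti-mouse IgG, and analysed by flow cytometry.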

[12] = Antiproliferative activity against human A2780/DX3 cells at 2.40 uM after 3 days by MTT assay; format: functional; conditions: A2780/DX3, 72 h
[13] = Down regulation of P-gp 170 expression in human A2780/DX3 cells after 72 hrs by flow cytometry; format: functional, cell-based; in short: as §3
A2780 ADR [14] = test: Reversal of P-gp 170-mediated multidrug resistance in human A2780/DX3 cells assessed as increase in intracellular doxorubicin accumulation at 5 times IC5 pretreated for 2 hrs before doxorubicin administration measured after 2 hrs by epifluorescent microscopic analysis; format: cell-based
In short: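 A2780/DX3 cells on chamber slides at 75–85% confluence, pretreated 2 h with compound at five times the concentration giving 5% growth inhibition. Doxorubicin 10 μM then added for 2 h. Cells washed in cold PBS, fixed in 3.7% paraformaldehyde/2% sucrose, mounted and imaged by epifluorescence at 20X. Untreated and compound-only controls included.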

A2780 [15] = test: Ratio of IC50 for human A2780/DX3 cells to IC50 for human A2780 cells assessed as mean resistance index; format: functional
In short: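 Doxorubicin alone tested by 3-day MTT assay in both lines (absorbance at 540 nm). IC50 from dose–response curves. Index is the mean IC50 in resistant cells divided by the mean IC50 in sensitive cells.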

A2780 [16] = test: Antiproliferative activity against human A2780 cells at 0.15 uM after 3 days by MTT assay; format: functional; conditions: A2780, 72 h
[17] = Antiproliferative activity against human A2780/DX3 cells at 0.3 uM after 3 days by MTT assay; format: functional; conditions: A2780/DX3, 72 h
[18] = Antiproliferative activity against human A2780/DX3 cells at 4.0 uM after 3 days by MTT assay; format: functional; conditions: A2780/DX3, 72 h
A2780 [19] = test: Antiproliferative activity against human A2780 cells at 2.9 uM after 3 days by MTT assay; format: functional; conditions: A2780, 72 h

SMILES | Activity (A2780 ADR [3]) [%] | Activity (A2780 ADR [4]) [%] | IC5 [5] [µM] | IC50 [5] [µM] | IC5 (A2780 [6]) [µM] | IC50 (A2780 [6]) [µM] | Activity (A2780 ADR [7]) [%] | Activity (A2780 [11]) | Activity [13] | other results
O=c1onc2n1C=CSC2(O)c1ccc(Cl)cc1 (stereo not drawn) | 3 | < 48 | 3.02 | > 100 | 0.48 | > 100 | 10 | – | – | inhibition at 0.14 µM (A2780 [1]): 0%; inhibition at 0.81 µM [2]: 0%
CC/C=C/COC1(c2ccc(Br)cc2)SC=C(C)n2c1noc2=O (stereo not drawn) | -8 | < 48 | 2.45 | 111 | 1.9 | 59 | -23 | – | – | inhibition at 1.23 µM [8]: 0%; inhibition at 1.3 µM (A2780 [9]): 0%
CC/C=C\COC1(c2ccc(Cl)cc2)SC=C(C)n2c1noc2=O (stereo not drawn) | -9 | 429 | 20.7 | 103 | 3.5 | 55 | -47 | inactive | inactive | inhibition at 2.2 µM (A2780 [10]): 0%; inhibition at 2.4 µM [12]: 0%
COc1cccc2c1C(=O)c1c(O)c3c(c(O)c1C2=O)C[C@@](O)(C(=O)CO)C[C@@H]3O[C@H]1C[C@H](N)[C@H](O)[C@H](C)O1 [DOXORUBICIN] | – | – | – | 2.21 | – | 0.02 | – | – | – | Activity_index (A2780 ADR [14]): Active; Ratio IC50 (A2780 [15]): 93
CC/C=C/COC1(c2ccc(Cl)cc2)SC=C(C)n2c1noc2=O (stereo not drawn) | 2 | < 48 | 2.5 | 88 | 1.26 | 55 | -1 | – | – | inhibition at 0.15 µM (A2780 [16]): 0%; inhibition at 0.3 µM [17]: 0%
CCCCCOC1(c2ccc(Cl)cc2)SC=C(C)n2c1noc2=O (stereo not drawn) | -39 | 248 | 19 | > 100 | 7.8 | > 100 | -38 | inactive | inactive | inhibition at 4 µM [18]: 0%; inhibition at 2.9 µM (A2780 [19]): 0%
